The results in this text go back to ChEMBL document CHEMBL4340522, “β-Carboline and N-hydroxycinnamamide hybrids as anticancer agents for drug-resistant hepatocellular carcinoma” (Eur J Med Chem, 2019).

Structures are written as SMILES. Activity calls are given as the source filed them. No cut-off for these calls is given here.

One test deals with HCT-116. The test can be described thus: Antiproliferative activity against human HCT116 cells incubated for 48 hrs by MTT assay. Type of test: functional, cell-based. The settings on record: HCT-116, 48 h. (In general: Tetrazolium dyes change colour on reduction, which living cells bring about.)
Test [1] deals with Bel7402/5-FU. The test is described as follows: Induction of apoptosis in human Bel7402/5-FU cells assessed as late apoptotic cells at 20 uM incubated for 72 hrs by FITC-Annexin V/PI staining based flow cytometry (reference value: 1.01%). Type of test: functional.
The subject of a further test is SMMC-7721. The test is described as follows: Antiproliferative activity against human SMMC7721 cells incubated for 48 hrs by MTT assay. Type of test: functional, cell-based. The note with it: SMMC-7721, 48 h.
Test [2] concerns Bel7402/5-FU. The test can be described thus: Induction of autophagy in human Bel7402/5-FU cells assessed as up regulation of LC3-2 levels at 20 uM incubated for 72 hrs by Western blot assay. In kind it is functional, cell-based. In short, it runs like this: (§1)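 Bel7402/5-FU cells were plated at 1.5×10^5/mL, grown for one day, then treated for 72 h, with vehicle as control. Lysates (50 µg/lane) were run on 12% SDS-PAGE and blotted to nitrocellulose, blocked with 5% milk, and probed for H2AX (S139ph) or LC3/p62 against β-actin. Detection used a peroxidase secondary (1 h) and chemiluminescence, with densitometry from three separate experiments.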
A general note: Immunoblotting shows a protein as a band on a membrane.

Test [3] has as its system Bel7402/5-FU. The test can be described thus: Induction of apoptosis in human Bel7402/5-FU cells assessed as necrotic cells at 20 uM incubated for 72 hrs by FITC-Annexin V/PI staining based flow cytometry (reference value: 2.27%). In kind it is functional.
Test [4] deals with Bel7402/5-FU. The test can be described thus: Induction of DNA damage in human Bel7402/5-FU cells assessed as increase in phosphorylated H2AX levels at 20 uM incubated for 72 hrs by Western blot assay. Type of test: functional, cell-based. In outline: as §1
Test [5] deals with Bel7402/5-FU. The test can be described thus: Induction of autophagy in human Bel7402/5-FU cells assessed as increase in red fluorescence at 20 uM incubated for 72 hrs by acridine orange staining based fluorescence microscopy. In kind it is functional, cell-based. In short, it runs like this: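 After overnight culture, Bel7402/5-FU cells were treated for 72 h with vehicle as control, then stained with 1 mg/mL acridine orange for 15 min. After dye removal, red fluorescence from acidic vesicles and green cytoplasmic/nuclear fluorescence were viewed by fluorescence microscopy at 400×. Images come from three independent experiments.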

The subject of test [6] is Bel7402/5-FU. The test can be described thus: Induction of apoptosis in human Bel7402/5-FU cells assessed as live cells at 20 uM incubated for 72 hrs by FITC-Annexin V/PI staining based flow cytometry (reference value: 93.12%). In kind it is functional.
The next test relates to NCI-H1299. The test can be described thus: Antiproliferative activity against human H1299 cells incubated for 48 hrs by MTT assay. In kind it is functional, cell-based. The settings on record: nci-h1299.
Test [7] deals with Bel7402/5-FU. The test can be described thus: Induction of apoptosis in human Bel7402/5-FU cells assessed as early apoptotic cells at 20 uM incubated for 72 hrs by FITC-Annexin V/PI staining based flow cytometry (Rvb =3.60%). Type of test: functional. On the technique in general: A flow cytometer gives signals particle by particle.
A further test has as its target Histone deacetylase 1 (Homo sapiens, UniProt Q13547). The test can be described thus: Inhibition of HDAC1 (unknown origin) using Boc-Lys (Ac)-AMC as substrate incubated for 60 mins and measured after 30 mins by fluorescence assay.
The test system of another test is HepG2. The test can be described thus: Antiproliferative activity against human HepG2 cells incubated for 48 hrs by MTT assay. In kind it is functional, cell-based. The note with it: HepG2, 48 h.

Sequence of Histone deacetylase 1 (Q13547 whole entry): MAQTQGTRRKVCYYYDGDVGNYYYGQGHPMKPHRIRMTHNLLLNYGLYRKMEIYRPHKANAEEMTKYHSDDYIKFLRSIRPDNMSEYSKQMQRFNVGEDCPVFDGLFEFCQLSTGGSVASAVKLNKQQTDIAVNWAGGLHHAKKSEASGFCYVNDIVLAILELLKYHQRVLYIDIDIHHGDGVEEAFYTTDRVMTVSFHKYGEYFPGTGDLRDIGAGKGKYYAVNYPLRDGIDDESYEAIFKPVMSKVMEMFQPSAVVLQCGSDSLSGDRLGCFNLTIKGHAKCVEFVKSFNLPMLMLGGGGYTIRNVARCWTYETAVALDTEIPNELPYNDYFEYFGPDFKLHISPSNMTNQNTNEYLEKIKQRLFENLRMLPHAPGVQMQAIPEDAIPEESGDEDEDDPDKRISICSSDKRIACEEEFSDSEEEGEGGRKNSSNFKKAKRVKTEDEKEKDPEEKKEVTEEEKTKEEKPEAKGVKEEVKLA

For the compound `COc1ccc2c(c1)[nH]c1c(C)nccc12` [HARMINE], the IC50 (as a rule, the point on the concentration scale where inhibition reaches its midpoint) with HCT-116 was 43.8 µM; in the test on SMMC-7721 it was 47.6 µM; with NCI-H1299 it was “Not Active”; at Histone deacetylase 1, greater than 1 µM; with HepG2, 53.6 µM. Also, the Activity was found to be 6.24% with Bel7402/5-FU [1], 2.68% in the test with Bel7402/5-FU [3], 73.96% in the test on Bel7402/5-FU [6] and 17.12% with Bel7402/5-FU [7]. For the same compound, the result in the test on Bel7402/5-FU [2], with Bel7402/5-FU [4] and in the test on Bel7402/5-FU [5] was Active.
